The subject of test [1] is Candida albicans. Description: Antifungal activity against Candida albicans. It counts as functional. The method, boiled down: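 Broth microdilution, C. albicans A26 (ATCC 62342) grown on Sabouraud dextrose agar at 35 °C; inoculum 1 × 10^5 conidia/mL in antibiotic 3 broth. Compounds dissolved at 1.0 mg/mL in methanol, 2-fold serial dilutions from 80 µg/mL, duplicate. Read after 48 h at 35 °C. MIC = lowest concentration completely inhibiting visible growth.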

The target in test [2] is Beta-1,3-glucan synthase (Candida albicans) (UniProt O13428). Description: In vitro inhibition of glucan synthase obtained from Candida albicans at a concentration of 10 ug/mL. An outline of the steps:
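Purified, solubilized β-(1,3)-D-glucan synthase prepared from C. albicans. Percent inhibition measured at 10 µg/mL compound, single determination.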

Test [3] has as its system Candida albicans. The test can be described thus: In vivo antifungal activity administered intraperitoneally against Candida albicans infections in mice. It counts as functional. Conditions: ip. An outline of the steps: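 Male ICR mice (18-20 g), X-irradiated with 400 r 24 h before iv tail-vein infection with 2 × 10^6 C. albicans A26 cells in saline. Compounds suspended in β-cyclodextrin, given parenterally at 0, 4, 24 and 48 h post-infection. 10 mice per dose, top dose 10 mg/kg with 2-fold dilutions down to 0.039 mg/kg. 7-day survival; ED50 by Reed-Muench.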

For test [4], the system named is Candida albicans. Description: In vivo antifungal activity administered orally against Candida albicans infections in mice. It counts as functional. As to conditions: po. An outline of the steps:
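X-irradiated (400 r, 24 h prior) male ICR mice infected iv with 2 × 10^6 C. albicans A26 cells. Oral gavage in cremophor (5%)/linoleic acid (8%)/water vehicle, b.i.d. × 4 starting immediately post-infection. 10 mice per dose level. Study ends at day 7; ED50 = dose giving 50% survival, by Reed-Muench.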

Values after ≈ are worked out from the molar mass of the structure shown. Numbered stars: 1 amine (or outer) side, 2 acyl side, 3 side chain; on linkers, the order of the positions; unused ones are H or OH. Bridge positions count the residues as written; N and C are the ends. Square brackets hold non-standard residues; d marks the D form. Peptide text beside a SMILES is read from it. * marks the point of attachment. pTerphenylCO(4''-OnC5H11) = CCCCCOc1ccc(-c2ccc(-c3ccc(C(=O)*)cc3)cc2)cc1; Orn(4R-OH,5R-OH) = O=C([C@H](C[C@@H](O)[C@@H](O)N[*:3])N[*:1])[*:2]; Benzoyl(4-(biphenyl-4-yl)) = O=C(c1ccc(-c2ccc(-c3ccccc3)cc2)cc1)*; hTyr(3S-OH,4S-OH) = N[C@H](C(=O)O)[C@H](O)[C@@H](O)c1ccc(O)cc1; Benzoyl(4-(4-OctO-Ph)) = CCCCCCCCOc1ccc(-c2ccc(C(=O)*)cc2)cc1; Pro(3S-OH,4S-Me) = C[C@H]1CN[C@H](C(=O)O)[C@H]1O; Benzoyl(4-octyloxy) = CCCCCCCCOc1ccc(C(=O)*)cc1; Hyp = O=C(O)[C@@H]1C[C@@H](O)CN1

Beta-1,3-glucan synthase (Candida albicans), sequence (O13428 as listed by the source): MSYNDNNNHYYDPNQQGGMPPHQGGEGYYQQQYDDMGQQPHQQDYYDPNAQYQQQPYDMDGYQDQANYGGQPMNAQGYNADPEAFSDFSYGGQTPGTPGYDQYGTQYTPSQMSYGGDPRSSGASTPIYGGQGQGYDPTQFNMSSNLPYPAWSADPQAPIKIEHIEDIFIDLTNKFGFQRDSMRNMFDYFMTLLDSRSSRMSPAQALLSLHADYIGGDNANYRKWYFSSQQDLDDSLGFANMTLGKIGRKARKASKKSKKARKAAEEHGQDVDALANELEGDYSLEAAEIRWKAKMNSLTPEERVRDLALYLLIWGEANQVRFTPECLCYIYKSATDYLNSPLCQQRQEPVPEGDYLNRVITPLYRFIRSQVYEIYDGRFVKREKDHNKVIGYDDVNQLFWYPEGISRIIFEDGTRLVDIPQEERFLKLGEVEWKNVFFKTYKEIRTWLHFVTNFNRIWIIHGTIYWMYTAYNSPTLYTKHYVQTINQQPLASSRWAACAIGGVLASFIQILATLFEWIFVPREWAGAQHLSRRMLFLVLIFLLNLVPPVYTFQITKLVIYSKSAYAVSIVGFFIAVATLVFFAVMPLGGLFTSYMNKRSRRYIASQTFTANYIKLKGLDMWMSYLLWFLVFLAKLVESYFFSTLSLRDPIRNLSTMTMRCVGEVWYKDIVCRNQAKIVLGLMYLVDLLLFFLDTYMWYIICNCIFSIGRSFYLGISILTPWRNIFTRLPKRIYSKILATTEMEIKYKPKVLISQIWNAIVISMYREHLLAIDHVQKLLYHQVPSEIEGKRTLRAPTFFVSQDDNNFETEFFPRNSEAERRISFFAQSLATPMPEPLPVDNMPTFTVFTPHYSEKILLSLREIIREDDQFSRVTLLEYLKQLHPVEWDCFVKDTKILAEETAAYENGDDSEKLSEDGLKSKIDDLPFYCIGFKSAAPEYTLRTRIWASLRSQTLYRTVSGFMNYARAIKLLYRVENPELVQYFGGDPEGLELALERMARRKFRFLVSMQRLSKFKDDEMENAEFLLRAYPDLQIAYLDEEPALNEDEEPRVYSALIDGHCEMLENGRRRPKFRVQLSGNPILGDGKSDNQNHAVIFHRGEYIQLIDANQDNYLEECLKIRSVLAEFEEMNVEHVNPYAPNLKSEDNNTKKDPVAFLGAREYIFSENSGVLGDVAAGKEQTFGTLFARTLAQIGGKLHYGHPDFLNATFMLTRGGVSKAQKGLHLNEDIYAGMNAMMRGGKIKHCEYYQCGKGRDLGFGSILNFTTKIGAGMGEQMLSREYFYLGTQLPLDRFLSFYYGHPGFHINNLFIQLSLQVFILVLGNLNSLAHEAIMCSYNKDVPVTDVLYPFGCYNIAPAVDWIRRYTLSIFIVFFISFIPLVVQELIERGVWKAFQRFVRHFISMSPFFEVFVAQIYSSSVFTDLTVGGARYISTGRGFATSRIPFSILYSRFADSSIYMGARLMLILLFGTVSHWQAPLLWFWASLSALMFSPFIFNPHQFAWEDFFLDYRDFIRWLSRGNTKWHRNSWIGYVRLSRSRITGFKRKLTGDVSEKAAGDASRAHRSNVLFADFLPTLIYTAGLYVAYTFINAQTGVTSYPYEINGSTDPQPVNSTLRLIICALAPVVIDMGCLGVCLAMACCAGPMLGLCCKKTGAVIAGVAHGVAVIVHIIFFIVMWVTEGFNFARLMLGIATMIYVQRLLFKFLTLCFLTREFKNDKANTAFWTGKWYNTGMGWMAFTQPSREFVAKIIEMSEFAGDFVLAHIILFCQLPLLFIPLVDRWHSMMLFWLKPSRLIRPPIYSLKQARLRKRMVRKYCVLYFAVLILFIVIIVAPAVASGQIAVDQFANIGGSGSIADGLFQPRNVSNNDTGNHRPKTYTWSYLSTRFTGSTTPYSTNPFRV

In test [1], `CCCCCCCCOc1ccc(-c2ccc(C(=O)N[C@H]3C[C@@H](O)[C@@H](O)NC(=O)[C@@H]4[C@@H](O)[C@@H](C)CN4C(=O)[C@H]([C@@H](C)O)NC(=O)[C@H]([C@H](O)[C@@H](O)c4ccc(O)cc4)NC(=O)[C@@H]4C[C@@H](O)CN4C(=O)[C@H]([C@@H](C)O)NC3=O)cc2)cc1` ({Benzoyl(4-(4-OctO-Ph))}-[Orn(4R-OH,5R-OH)]T[Hyp][hTyr(3S-OH,4S-OH)]T[Pro(3S-OH,4S-Me)]; lactam 1-C) showed an MIC of 0.0025 µg/mL (≈ 0.00226 µM). In test [2], this molecule registered an inhibition of 81.5%. Besides, the ED50 came to 0.5 mg/kg in test [3] and 27.3 mg/kg in test [4].

As to `C[C@@H](O)[C@@H]1NC(=O)[C@H]([C@H](O)[C@@H](O)c2ccc(O)cc2)NC(=O)[C@@H]2C[C@@H](O)CN2C(=O)[C@H]([C@@H](C)O)NC(=O)[C@@H](NC(=O)c2ccc(-c3ccc(-c4ccccc4)cc3)cc2)C[C@@H](O)[C@@H](O)NC(=O)[C@@H]2[C@@H](O)[C@@H](C)CN2C1=O` ({Benzoyl(4-(biphenyl-4-yl))}-[Orn(4R-OH,5R-OH)]T[Hyp][hTyr(3S-OH,4S-OH)]T[Pro(3S-OH,4S-Me)]; lactam 1-C), the MIC in test [1] came out at 0.078 µg/mL (≈ 0.074 µM). The inhibition in test [2] worked out at 78.8%. For the same molecule, the ED50 in test [3] is 1.3 mg/kg; in test [4], over 50 mg/kg.

`CCCCCOc1ccc(-c2ccc(-c3ccc(C(=O)N[C@H]4C[C@@H](O)[C@@H](O)NC(=O)[C@@H]5[C@@H](O)[C@@H](C)CN5C(=O)[C@H]([C@@H](C)O)NC(=O)[C@H]([C@H](O)[C@@H](O)c5ccc(O)cc5)NC(=O)[C@@H]5C[C@@H](O)CN5C(=O)[C@H]([C@@H](C)O)NC4=O)cc3)cc2)cc1` [ANIDULAFUNGIN] ({pTerphenylCO(4''-OnC5H11)}-[Orn(4R-OH,5R-OH)]T[Hyp][hTyr(3S-OH,4S-OH)]T[Pro(3S-OH,4S-Me)]; lactam 1-C) registered an MIC in test [1] of 0.005 µg/mL (≈ 0.00438 µM). The same molecule registered an inhibition in test [2] of 75%. The ED50 in test [3] was determined as 0.3 mg/kg; in test [4], 7.8 mg/kg.

With `CCCCCCCCOc1ccc(C(=O)N[C@H]2C[C@@H](O)[C@@H](O)NC(=O)[C@@H]3[C@@H](O)[C@@H](C)CN3C(=O)[C@H]([C@@H](C)O)NC(=O)[C@H]([C@H](O)[C@@H](O)c3ccc(O)cc3)NC(=O)[C@@H]3C[C@@H](O)CN3C(=O)[C@H]([C@@H](C)O)NC2=O)cc1` [CILOFUNGIN] ({Benzoyl(4-octyloxy)}-[Orn(4R-OH,5R-OH)]T[Hyp][hTyr(3S-OH,4S-OH)]T[Pro(3S-OH,4S-Me)]; lactam 1-C), in test [1], the MIC was found to be 0.312 µg/mL (≈ 0.303 µM). The same molecule displayed an inhibition in test [2] of 76%. Moreover, the ED50 is 7.6 mg/kg in test [3] and over 400 mg/kg in test [4].

A word on the MIC: it is the lowest concentration found to suppress growth. As a reminder, the inhibition is the drop in the measured response relative to a control, in per cent. A lower inhibition goes with a response near the control. As usually defined, the ED50 is the dose at which the effect has come halfway, by size or by number of responders. Low readings indicate greater potency, high ones weaker potency.

The values above are taken from ChEMBL document CHEMBL1128519, “Semisynthetic chemical modification of the antifungal lipopeptide echinocandin B (ECB): structure-activity studies of the lipophilic and geometric parameters of polyarylated acyl analogs of ECB” (J Med Chem, 1995).
